{"source": "paper PMC6039259", "about": "(Nature medicine, 2018)", "key": {"[1]": {"test_system": "primary microglia", "test": "α-syn PFF-induced activation of primary microglia", "format": "cell-based, mouse", "outline": "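Primary mouse microglia, CD11b-selected from P1 mixed glia, are pretreated with test compound (1 μM), then given α-syn PFF (1 μg/ml). PFF is endotoxin-depleted recombinant mouse α-syn, stirred a week at 37 °C and sonicated. For qPCR, total RNA is normalized to β-actin by 2^−ΔΔCt, with n=3 independent cultures. Cytokines in medium collected 18 hrs post-PFF are measured by mouse cytokine ELISA array.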"}, "[2]": {"test_system": "α-syn PFF injected C57BL6 mice", "test": "Intrastriatal α-syn PFF mouse model of sporadic PD", "format": "in vivo"}, "[3]": {"test_system": "astrocytes of ventral midbrain", "test": "qPCR of astrocytes from ventral midbrain of α-syn PFF injected mice", "format": "in vivo"}, "[4]": {"test_system": "hA53T α-syn Tg mice", "test": "hA53T α-synuclein transgenic mouse model", "format": "in vivo"}, "[5]": {"test_system": "murine primary cortical cultures", "test": "α-syn PFF-ACM toxicity in murine primary cortical neurons", "format": "cell-based, mouse", "outline": "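Cortical neurons from E15.5 CD1 embryos are grown in B-27 Neurobasal medium on poly-L-lysine. ACM is made by giving astrocytes 24 h of α-syn PFF-MCM, with or without test compound on the microglia. It is collected with protease inhibitors, concentrated about 50X (10 kDa cutoff) and dosed at 15 μg/ml total protein. Nuclei are stained with Hoechst (7 μM) and PI (2 μM) and counted by computer, relative to control wells.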"}, "[6]": {"molecular_target": "human recombinant GLP-1R (Homo sapiens, UniProt P43220)", "sequence (P43220 24-463)": "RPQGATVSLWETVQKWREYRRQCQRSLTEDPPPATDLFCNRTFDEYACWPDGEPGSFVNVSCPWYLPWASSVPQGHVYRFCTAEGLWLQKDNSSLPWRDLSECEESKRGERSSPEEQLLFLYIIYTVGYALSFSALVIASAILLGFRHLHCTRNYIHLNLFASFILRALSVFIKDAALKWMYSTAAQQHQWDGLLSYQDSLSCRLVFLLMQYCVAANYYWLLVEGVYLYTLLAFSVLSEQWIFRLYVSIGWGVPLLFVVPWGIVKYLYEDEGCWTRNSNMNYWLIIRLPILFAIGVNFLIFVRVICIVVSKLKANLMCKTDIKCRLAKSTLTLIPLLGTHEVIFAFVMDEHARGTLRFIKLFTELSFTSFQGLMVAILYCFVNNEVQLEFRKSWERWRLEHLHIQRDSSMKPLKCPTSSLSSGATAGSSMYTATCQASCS", "test": "cAMP production in GLP-1R transfected HEK-293/CRE-LUC/GLP1R cells", "format": "cell-based"}, "[7]": {"test": "NLY01 accumulation in brain / BBB penetration", "format": "in vivo, mice"}, "[8]": {"test_system": "primary astrocytes", "test": "A1 astrocyte induction by α-syn PFF-MCM in primary astrocytes", "format": "cell-based, mouse", "outline": "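Primary microglia and astrocytes come from P1 CD1 mouse whole brains. Mixed glia are grown 13 days, then split by CD11b positive selection: the bound fraction is microglia and the pour-off is astrocytes. Microglia get α-syn PFF with PBS or test compound (1 μM). Their conditioned medium is applied to astrocytes for 24 hrs, and GFAP is measured by immunoblot.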"}, "[9]": {"test_system": "human dopaminergic (DA) neurons", "test": "Direct α-syn PFF toxicity in human DA neurons", "format": "cell-based", "conditions": "direct treatment of DA neurons, NLY01 1 µM, human α-syn PFF 5 µg/ml", "outline": "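Viability is read three ways: alamarBlue per kit protocol, LDH activity in culture medium measured spectrophotometrically, and trypan blue counting. For trypan blue, neurons are trypsin-dissociated to single cells and mixed 1:1 with dye. Live and dead cells are counted on an automated cell counter, with three wells per condition.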"}, "[10]": {"test_system": "human DA neurons", "test": "α-syn PFF-ACM toxicity in human DA neurons", "format": "cell-based", "conditions": "NLY01 applied to the α-syn PFF treated microglia; alamarBlue, LDH, trypan blue, 5 days"}, "[11]": {"conditions": "3 mg/kg s.c. twice a week for five months"}}}
{"substance": "His-Gly-Glu-Gly-Thr-Phe-Thr-Ser-Asp-Leu-Ser-Lys-Gln-Met-Glu-Glu-Glu-Ala-Val-Arg-Leu-Phe-Ile-Glu-Trp-Leu-Lys-Asn-Gly-Gly-Pro-Ser-Ser-Gly-Ala-Pro-Pro-Pro-Ser-Cys(PEG50K)-NH2 [NLY01, pegylated [Cys^40]Exendin-4]", "values": [{"measurement": "uptake of α-syn PFF in microglia", "setting": "[1]", "value": "does not interfere"}, {"measurement": "α-syn PFF induced C1q and TNFα release into media, western blot", "setting": "[1]; NLY01 1 µM pretreatment", "value": "significantly inhibited"}, {"measurement": "α-syn PFF induced protein levels of IL-1α, TNFα, IL-1ß, C1q, ELISA", "setting": "[1]; NLY01 1 μM pretreatment, MCM 18 hrs after α-syn PFF", "value": "reduced"}, {"measurement": "α-syn PFF induced mRNA for Il1a, Il1b, Tnfα, C1qa, Il6, qPCR", "setting": "[1]; NLY01 1 μM pretreatment, α-syn PFF 1 μg/ml", "value": "significantly reduces"}, {"measurement": "α-syn PFF induced cytokines (IL-1α, TNFα, IL-1ß, IL-6, leptin), ELISA cytokine array", "setting": "[1]; primary microglia, α-syn PFF 1 µg/ml", "value": "reduces"}, {"measurement": "NF-kB pathway", "setting": "[1]; α-syn PFF-induced NF-kB nuclear translocation and phosphorylation", "value": "inhibits"}, {"measurement": "Triton X-100 insoluble α-syn and p-α-syn ser129, western blot", "setting": "[2]; [11]", "value": "significantly reduces"}, {"measurement": "α-syn PFF induced reduction in striatal TH immunoreactivity and striatal TH and DAT protein", "setting": "[2]; [11]", "value": "rescued"}, {"measurement": "p-α-syn ser129 immunoreactivity in striatum, ventral midbrain and TH neurons", "setting": "[2]; 3 mg/kg s.c. twice a week for five months, from one month after α-syn PFF", "value": "significantly reduces"}, {"measurement": "α-syn PFF induced loss of TH and Nissl positive neurons in the SNpc", "setting": "[2]; 3 mg/kg s.c. twice a week for five months, n=10", "value": "prevented"}, {"measurement": "ipsilateral amphetamine induced rotation", "setting": "[2]; 5 mg/kg amphetamine i.p., six months after α-syn PFF", "value": "prevented"}, {"measurement": "α-syn PFF induced GFAP immunoreactivity and GFAP level in the ventral midbrain", "setting": "[2]; immunohistochemistry and western blot", "value": "blocked"}, {"measurement": "α-syn PFF induced mRNA for Il1a, Il1b, Tnfα, C1qa, Il6 in ventral midbrain", "setting": "[2]; qPCR, n=4", "value": "blocked"}, {"measurement": "behavioral deficits in accelerating rotarod test and pole test", "setting": "[2]; six months after α-syn PFF", "value": "significantly reduces the behavioral deficits"}, {"measurement": "contralateral forepaw touches, cylinder test", "setting": "[2]; six months after α-syn PFF", "value": "restored"}, {"measurement": "increase in grooming time and reduction in rearing, cylinder test", "setting": "[2]; six months after α-syn PFF", "value": "restored"}, {"measurement": "Iba-1 immunoreactivity and microglial density in the SNpc", "setting": "[2]; six months post injection", "value": "significantly reduces"}, {"measurement": "α-syn PFF induced A1 astrocyte specific transcripts", "setting": "[3]", "value": "prevented"}, {"measurement": "induction of C3 mRNA in isolated astrocytes", "setting": "[3]; n=4", "value": "blocks"}, {"measurement": "prolongation of lifespan", "setting": "[4]; 3 mg/kg s.c. twice a week from six months of age, n=20", "value": "over 100 days"}, {"measurement": "p-α-syn ser129 immunoreactivity, aggregated α-syn and ubiquitin immunoreactivity", "setting": "[4]; 3 mg/kg, brainstem", "value": "reduction"}, {"measurement": "microglial and astrocytic activation (Iba-1, GFAP immunoreactivity)", "setting": "[4]; brainstem", "value": "significantly attenuates"}, {"measurement": "increase of C3 mRNA", "setting": "[4]; ten-month-old hA53T α-syn Tg mice", "value": "prevented"}, {"measurement": "α-syn PFF-ACM induced cell death", "setting": "[5]; NLY01 (1 µM) applied to the α-syn PFF treated microglia, Hoechst/PI, 48 hrs", "value": "significantly prevents"}, {"measurement": "p-α-syn ser129 levels induced by α-syn PFF-ACM", "setting": "[5]; pretreatment of NLY01 in microglia", "value": "significantly reduced"}, {"measurement": "biologic activity in vitro relative to Exendin-4", "setting": "[6]", "value": "comparable biologic activity"}, {"measurement": "brain levels", "setting": "[7]; ten-month-old hA53T Tg mice, 3 mg/kg", "value": "reaches high brain levels"}, {"measurement": "blood-brain barrier penetration", "setting": "[7]; wild type (WT) mice", "value": "efficiently penetrates the blood-brain barrier"}, {"measurement": "α-syn PFF-MCM induced GFAP", "setting": "[8]; NLY01 1 μM, 24 hrs, immunoblot", "value": "blocked"}, {"measurement": "induction of A1 astrocytic specific markers", "setting": "[8]; NLY01 treatment of microglia, but not that of astrocytes", "value": "prevents"}, {"measurement": "protection against α-syn PFF induced cell death (alamarBlue, LDH, trypan blue)", "setting": "[9]", "value": "fails to protect"}, {"measurement": "α-syn PFF-ACM induced cell death", "setting": "[10]", "value": "significantly prevents"}]}
